Assays:
[1] = Antitumor activity against Brown Norwegian rat bearing BN472 tumor assessed as reduction of tumor weight at 1 mg/kg, ip administered once daily after 4 days of tumor transplantation for 17 to 18 days relative to control; assay type: functional; parameters: scale not given: the % may be the effect or the level left; conditions: route intraperitoneal
Outline: (§1)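 Rats bearing orthotopic BN472 breast tumours (grown three days) were dosed i.p. daily from day 4 for 17–18 days at 0.1 or 1 mg/kg. Vehicle-only i.p. controls were included. Tumour size and tumour weight were measured at the end of the treatment period and compared with controls.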

[2] = Antimetastatic activity against Brown Norwegian rat bearing BN472 tumor assessed as reduction of axillary lymph node weight at 0.1 mg/kg, ip administered once daily after 4 days of tumor transplantation for 17 to 18 days relative to control; assay type: functional; parameters: scale not given: the % may be the effect or the level left; conditions: route intraperitoneal
Outline: (§2)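 BN472 breast tumours implanted orthotopically in rats and left to grow three days. From day 4, compounds were given i.p. daily for 17–18 days at 0.1 or 1 mg/kg. Controls received vehicle i.p. only. Lung foci were counted and axillary lymph nodes weighed at the end of treatment. Groups were compared with control at an unadjusted significance level of P 0.05.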

[3] = tested on: Rattus norvegicus; experiment: Toxicity in Brown Norwegian rat bearing BN472 tumor assessed as decrease in spleen weight at 0.1 mg/kg, ip administered once daily after 4 days of tumor transplantation for 17 to 18 days relative to control; assay type: organism-based; parameters: dose 0.1 mg/kg, route intraperitoneal; scale not given: the % may be the effect or the level left; conditions: in vivo
Outline: (§3)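 Orthotopic BN472 breast tumour model in rats. Daily i.p. dosing at 0.1 or 1 mg/kg started on day 4 and ran 17–18 days, with vehicle-only i.p. controls. Side effects were assessed from body weight and the weights of several organs, compared with controls.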

[4] = tested on: Rattus norvegicus; experiment: Toxicity in Brown Norwegian rat bearing BN472 tumor assessed as decrease in liver weight at 0.1 mg/kg, ip administered once daily after 4 days of tumor transplantation for 17 to 18 days relative to control; assay type: organism-based; parameters: dose 0.1 mg/kg, route intraperitoneal; scale not given: the % may be the effect or the level left; conditions: in vivo; outline: as §3
[5] = target: Plasminogen (Homo sapiens, UniProt P00747); experiment: Inhibition of human plasmin
Plasminogen (Homo sapiens, UniProt P00747), sequence (P00747 97-580 limits assumed): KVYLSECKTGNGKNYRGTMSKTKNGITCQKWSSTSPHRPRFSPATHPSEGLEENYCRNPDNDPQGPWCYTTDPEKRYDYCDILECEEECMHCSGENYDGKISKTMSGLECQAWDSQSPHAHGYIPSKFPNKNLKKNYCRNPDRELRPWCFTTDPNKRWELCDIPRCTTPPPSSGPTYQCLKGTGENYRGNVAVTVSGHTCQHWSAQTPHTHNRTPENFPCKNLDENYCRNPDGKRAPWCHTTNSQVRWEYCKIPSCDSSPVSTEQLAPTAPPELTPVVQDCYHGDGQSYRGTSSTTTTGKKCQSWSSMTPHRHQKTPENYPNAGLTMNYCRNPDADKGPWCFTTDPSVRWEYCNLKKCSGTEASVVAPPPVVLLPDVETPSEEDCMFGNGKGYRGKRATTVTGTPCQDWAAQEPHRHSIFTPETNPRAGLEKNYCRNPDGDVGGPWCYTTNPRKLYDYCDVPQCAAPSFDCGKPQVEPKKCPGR
Plasminogen (Homo sapiens, UniProt P00747), sequence (P00747 581-810 limits assumed): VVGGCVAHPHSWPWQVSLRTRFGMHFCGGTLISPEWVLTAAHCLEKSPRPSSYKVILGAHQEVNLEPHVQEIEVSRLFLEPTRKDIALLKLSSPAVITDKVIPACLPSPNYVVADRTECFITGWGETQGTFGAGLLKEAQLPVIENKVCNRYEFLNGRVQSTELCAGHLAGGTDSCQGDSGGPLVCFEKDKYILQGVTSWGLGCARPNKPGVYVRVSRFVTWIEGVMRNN
Outline: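 Plasmin from human plasma at about 5 mU was preincubated with inhibitor (0–250 µM final) for 15 min at 37 °C. Substrate was S-2366 at 580 µM in Tris pH 7.4. Initial rate was read at 405 nm, in duplicate. IC50 came from a four-parameter logistic fit.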

[6] = tested on: Rattus norvegicus; experiment: Toxicity in Brown Norwegian rat bearing BN472 tumor assessed as effect on body weight at 1 mg/kg, ip administered once daily after 4 days of tumor transplantation for 17 to 18 days relative to control; assay type: organism-based; parameters: dose 1 mg/kg, route intraperitoneal; conditions: in vivo; outline: as §3
[7] = Distribution coefficient, log D in octanol and phosphate buffer saline at pH 7.4; assay type: physicochemical; conditions: octanol/phosphate buffered saline
Outline: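 A 10 mM DMSO stock was added to a 1:1 octanol/PBS pH 7.4 mixture. Measured in duplicate.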

[8] = target: Prothrombin (Mus musculus, UniProt P19221); experiment: Inhibition of mouse thrombin
[9] = target: Urokinase-type plasminogen activator (Homo sapiens, UniProt P00749)
[10] = tested on: Rattus norvegicus; experiment: Toxicity in Brown Norwegian rat bearing BN472 tumor assessed as increase in uterus weight at 0.1 mg/kg, ip administered once daily after 4 days of tumor transplantation for 17 to 18 days relative to control; assay type: organism-based; parameters: dose 0.1 mg/kg, route intraperitoneal; conditions: in vivo; outline: as §3
[11] = Chemical stability assessed as half life of hydrolysis at pH 7.4; assay type: physicochemical; conditions: buffer
[12] = target: Plasminogen (Rattus norvegicus, UniProt Q01177); experiment: Inhibition of rat plasmin
Plasminogen (Rattus norvegicus, UniProt Q01177), sequence (Q01177 97-581 limits assumed): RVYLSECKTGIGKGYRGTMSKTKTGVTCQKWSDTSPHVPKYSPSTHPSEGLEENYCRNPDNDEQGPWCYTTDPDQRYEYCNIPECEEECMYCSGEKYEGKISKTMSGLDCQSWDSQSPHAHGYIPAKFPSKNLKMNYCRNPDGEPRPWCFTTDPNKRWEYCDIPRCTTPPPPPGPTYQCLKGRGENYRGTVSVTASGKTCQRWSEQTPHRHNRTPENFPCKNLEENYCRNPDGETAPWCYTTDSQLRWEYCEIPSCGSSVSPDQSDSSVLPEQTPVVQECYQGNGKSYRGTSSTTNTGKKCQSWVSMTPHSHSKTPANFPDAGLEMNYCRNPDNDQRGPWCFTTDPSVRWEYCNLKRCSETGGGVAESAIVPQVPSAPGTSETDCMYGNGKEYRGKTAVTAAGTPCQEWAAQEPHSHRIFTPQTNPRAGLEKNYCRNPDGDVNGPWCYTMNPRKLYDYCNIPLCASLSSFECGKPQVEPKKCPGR
Plasminogen (Rattus norvegicus, UniProt Q01177), sequence (Q01177 582-812 limits assumed): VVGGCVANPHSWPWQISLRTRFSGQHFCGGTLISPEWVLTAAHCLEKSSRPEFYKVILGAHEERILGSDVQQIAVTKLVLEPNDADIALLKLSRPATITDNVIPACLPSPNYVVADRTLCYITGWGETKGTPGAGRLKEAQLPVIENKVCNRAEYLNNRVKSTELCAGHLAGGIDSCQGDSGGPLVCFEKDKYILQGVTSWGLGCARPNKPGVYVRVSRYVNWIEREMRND

[13] = target: Prothrombin (Rattus norvegicus, UniProt P18292); experiment: Inhibition of rat thrombin
[14] = Antimetastatic activity against Brown Norwegian rat bearing BN472 tumor assessed as decrease in number of lung foci at 0.1 mg/kg, ip administered once daily after 4 days of tumor transplantation for 17 to 18 days relative to control; assay type: functional; parameters: scale not given: the % may be the effect or the level left; conditions: route intraperitoneal; outline: as §2
[15] = Antitumor activity against Brown Norwegian rat bearing BN472 tumor assessed as reduction of tumor size at 1 mg/kg, ip administered once daily after 4 days of tumor transplantation for 17 to 18 days relative to control; assay type: functional; parameters: scale not given: the % may be the effect or the level left; conditions: route intraperitoneal; outline: as §1
[16] = Chemical stability assessed as half life of hydrolysis at pH 1; assay type: physicochemical; conditions: buffer
[17] = tested on: Rattus norvegicus; experiment: Toxicity in Brown Norwegian rat bearing BN472 tumor assessed as increase in kidney weight at 0.1 mg/kg, ip administered once daily after 4 days of tumor transplantation for 17 to 18 days relative to control; assay type: organism-based; parameters: dose 0.1 mg/kg, route intraperitoneal; conditions: in vivo; outline: as §3
[18] = tested on: Rattus norvegicus; experiment: Toxicity in Brown Norwegian rat bearing BN472 tumor assessed as decrease in liver weight at 1 mg/kg, ip administered once daily after 4 days of tumor transplantation for 17 to 18 days relative to control; assay type: organism-based; parameters: dose 1 mg/kg, route intraperitoneal; scale not given: the % may be the effect or the level left; conditions: in vivo; outline: as §3
[19] = tested on: Rattus norvegicus; experiment: Toxicity in Brown Norwegian rat bearing BN472 tumor assessed as decrease in adrenal weight at 0.1 mg/kg, ip administered once daily after 4 days of tumor transplantation for 17 to 18 days relative to control; assay type: organism-based; parameters: dose 0.1 mg/kg, route intraperitoneal; scale not given: the % may be the effect or the level left; conditions: in vivo; outline: as §3
[20] = Chemical stability assessed as half life of hydrolysis at pH 4; assay type: physicochemical; conditions: buffer
[21] = Apparent solubility in phosphate buffered saline at pH 7.4 after 2 hrs; assay type: ADME
Outline: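 Compounds were serially diluted from 10 mM DMSO stock into PBS pH 7.4 (2% DMSO final), giving 1–200 µM final at eight concentrations, in duplicate. Incubation was 2 h at 37 °C. Solubility was taken as the onset of increased absorbance at 620 nm.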

[22] = target: Plasminogen (Mus musculus, UniProt P20918); experiment: Inhibition of mouse plasmin
Plasminogen (Mus musculus, UniProt P20918), sequence (P20918 98-581 limits assumed): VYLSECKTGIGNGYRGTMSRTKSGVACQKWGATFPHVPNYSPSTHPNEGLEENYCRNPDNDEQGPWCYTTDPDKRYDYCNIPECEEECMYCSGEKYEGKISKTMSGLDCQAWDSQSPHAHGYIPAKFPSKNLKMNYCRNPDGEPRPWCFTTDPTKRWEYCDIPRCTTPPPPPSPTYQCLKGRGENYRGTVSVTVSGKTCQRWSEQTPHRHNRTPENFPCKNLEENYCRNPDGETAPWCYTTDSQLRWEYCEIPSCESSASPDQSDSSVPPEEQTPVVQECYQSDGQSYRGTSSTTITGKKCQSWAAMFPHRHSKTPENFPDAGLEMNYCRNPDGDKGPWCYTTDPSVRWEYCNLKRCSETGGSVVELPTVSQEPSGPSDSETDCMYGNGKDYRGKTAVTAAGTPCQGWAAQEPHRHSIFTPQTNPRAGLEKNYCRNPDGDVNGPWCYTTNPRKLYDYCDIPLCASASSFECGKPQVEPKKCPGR
Plasminogen (Mus musculus, UniProt P20918), sequence (P20918 582-812 limits assumed): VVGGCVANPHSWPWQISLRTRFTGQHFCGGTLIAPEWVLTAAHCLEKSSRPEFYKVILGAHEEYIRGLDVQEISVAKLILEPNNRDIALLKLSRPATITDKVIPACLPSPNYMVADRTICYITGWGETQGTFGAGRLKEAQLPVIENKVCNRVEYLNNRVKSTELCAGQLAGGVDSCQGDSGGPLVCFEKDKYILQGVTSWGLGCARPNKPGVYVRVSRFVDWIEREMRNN

[23] = Antimetastatic activity against Brown Norwegian rat bearing BN472 tumor assessed as reduction of interpectoral lymph node weight at 1 mg/kg, ip administered once daily after 4 days of tumor transplantation for 17 to 18 days relative to control; assay type: functional; parameters: scale not given: the % may be the effect or the level left; conditions: route intraperitoneal
[24] = Antimetastatic activity against Brown Norwegian rat bearing BN472 tumor assessed as reduction of interpectoral lymph node weight at 0.1 mg/kg, ip administered once daily after 4 days of tumor transplantation for 17 to 18 days relative to control; assay type: functional; parameters: scale not given: the % may be the effect or the level left; conditions: route intraperitoneal
[25] = Chemical stability assessed as half life of hydrolysis at pH 8.8; assay type: physicochemical; conditions: buffer
[26] = tested on: Rattus norvegicus; experiment: Toxicity in Brown Norwegian rat bearing BN472 tumor assessed as increase in kidney weight at 1 mg/kg, ip administered once daily after 4 days of tumor transplantation for 17 to 18 days relative to control; assay type: organism-based; parameters: dose 1 mg/kg, route intraperitoneal; conditions: in vivo; outline: as §3
[27] = tested on: Rattus norvegicus; experiment: Toxicity in Brown Norwegian rat bearing BN472 tumor assessed as increase in lung weight at 0.1 mg/kg, ip administered once daily after 4 days of tumor transplantation for 17 to 18 days relative to control; assay type: organism-based; parameters: dose 0.1 mg/kg, route intraperitoneal; conditions: in vivo; outline: as §3
[28] = Antitumor activity aganist Brown Norwegian rat bearing BN472 tumor assessed as reduction of tumor weight at 0.1 mg/kg, ip administered once daily after 4 days of tumor transplantation for 17 to 18 days relative to control; assay type: functional; parameters: scale not given: the % may be the effect or the level left; conditions: route intraperitoneal; outline: as §1
[29] = tested on: Rattus norvegicus; experiment: Toxicity in Brown Norwegian rat bearing BN472 tumor assessed as decrease in spleen weight at 1 mg/kg, ip administered once daily after 4 days of tumor transplantation for 17 to 18 days relative to control; assay type: organism-based; parameters: dose 1 mg/kg, route intraperitoneal; scale not given: the % may be the effect or the level left; conditions: in vivo; outline: as §3
[30] = target: Urokinase-type plasminogen activator (Rattus norvegicus, UniProt P29598); experiment: Inhibition of rat uPA
Urokinase-type plasminogen activator (Rattus norvegicus, UniProt P29598), sequence (P29598 20-177 limits assumed): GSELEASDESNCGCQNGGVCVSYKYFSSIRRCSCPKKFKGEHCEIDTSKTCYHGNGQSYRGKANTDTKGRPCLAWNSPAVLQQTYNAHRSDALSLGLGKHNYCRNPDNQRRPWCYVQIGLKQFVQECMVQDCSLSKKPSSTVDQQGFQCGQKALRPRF
Urokinase-type plasminogen activator (Rattus norvegicus, UniProt P29598), sequence (P29598 179-432 limits assumed): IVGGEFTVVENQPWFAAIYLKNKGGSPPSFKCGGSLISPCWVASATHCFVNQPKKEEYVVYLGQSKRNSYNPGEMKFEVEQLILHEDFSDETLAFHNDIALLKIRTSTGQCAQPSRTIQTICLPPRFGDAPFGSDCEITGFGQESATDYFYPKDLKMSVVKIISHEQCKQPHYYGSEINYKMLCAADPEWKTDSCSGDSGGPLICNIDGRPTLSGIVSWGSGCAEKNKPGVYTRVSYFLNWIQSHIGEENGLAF

[31] = Antimetastatic activity against Brown Norwegian rat bearing BN472 tumor assessed as decrease in number of lung foci at 1 mg/kg, ip administered once daily after 4 days of tumor transplantation for 17 to 18 days relative to control; assay type: functional; parameters: scale not given: the % may be the effect or the level left; conditions: route intraperitoneal; outline: as §2
[32] = tested on: Rattus norvegicus; experiment: Toxicity in Brown Norwegian rat bearing BN472 tumor assessed as effect on body weight at 0.1 mg/kg, ip administered once daily after 4 days of tumor transplantation for 17 to 18 days relative to control; assay type: organism-based; parameters: dose 0.1 mg/kg, route intraperitoneal; conditions: in vivo; outline: as §3
[33] = tested on: Rattus norvegicus; experiment: Toxicity in Brown Norwegian rat bearing BN472 tumor assessed as increase in uterus weight at 1 mg/kg, ip administered once daily after 4 days of tumor transplantation for 17 to 18 days relative to control; assay type: organism-based; parameters: dose 1 mg/kg, route intraperitoneal; conditions: in vivo; outline: as §3
[34] = target: Prothrombin (Homo sapiens, UniProt P00734); experiment: Inhibition of human thrombin
Outline: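 Human plasma thrombin was assayed at 37 °C in Tris pH 8.3. […] Initial rate was read at 405 nm, in duplicate. IC50 was obtained from a four-parameter logistic fit.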

[35] = Stability in human plasma after 3 hrs; assay type: ADME, cell-free; conditions: read-out: Stability
Outline: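 Compound was added from 10 mM DMSO stock to human plasma at 200 µM final and shaken at 37 °C for up to 24 h. Aliquots were quenched in methanol and centrifuged. The supernatant was diluted with internal standard and analysed by LC/MS/MS in triplicate. Result is given as % parent compound remaining.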

[36] = Antimetastatic activity against Brown Norwegian rat bearing BN472 tumor assessed as reduction of axillary lymph node weight at 1 mg/kg, ip administered once daily after 4 days of tumor transplantation for 17 to 18 days relative to control; assay type: functional; parameters: scale not given: the % may be the effect or the level left; conditions: route intraperitoneal; outline: as §2
[37] = target: Urokinase-type plasminogen activator (Mus musculus, UniProt P06869); experiment: Inhibition of mouse uPA
Urokinase-type plasminogen activator (Mus musculus, UniProt P06869), sequence (P06869 21-178 limits assumed): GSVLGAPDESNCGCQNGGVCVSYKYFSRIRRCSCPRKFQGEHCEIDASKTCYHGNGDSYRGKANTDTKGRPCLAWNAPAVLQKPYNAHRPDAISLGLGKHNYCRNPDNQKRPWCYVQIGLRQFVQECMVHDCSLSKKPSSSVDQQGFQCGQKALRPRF
Urokinase-type plasminogen activator (Mus musculus, UniProt P06869), sequence (P06869 180-433 limits assumed): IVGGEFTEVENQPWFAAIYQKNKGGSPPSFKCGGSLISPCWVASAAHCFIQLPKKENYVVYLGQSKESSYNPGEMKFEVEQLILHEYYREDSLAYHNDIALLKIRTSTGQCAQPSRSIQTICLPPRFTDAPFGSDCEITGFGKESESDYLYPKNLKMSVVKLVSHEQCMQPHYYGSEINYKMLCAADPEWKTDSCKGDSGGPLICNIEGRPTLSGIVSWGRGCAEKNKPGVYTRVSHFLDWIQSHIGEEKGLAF

[38] = Antitumor activity aganist Brown Norwegian rat bearing BN472 tumor assessed as reduction of tumor size at 0.1 mg/kg, ip administered once daily after 4 days of tumor transplantation for 17 to 18 days relative to control; assay type: functional; parameters: scale not given: the % may be the effect or the level left; conditions: route intraperitoneal; outline: as §1

COC(=O)NC(Cc1ccc(NC(=N)N)cc1)P(=O)(Oc1ccccc1)Oc1ccccc1 (stereo not drawn)
Activity [1]: 9% | Activity [2]: 46% | Activity [3]: 17% | Activity [4]: 2% | IC50 [5]: 13 µM | Activity [6]: 169.5 g | logD [7]: 1.1 | IC50 [8]: 42 µM | Kapp [9]: 62000 M⁻¹ s⁻¹ | Activity [10]: 30% | half-life [11]: 120 h | IC50 [12]: 15 µM | IC50 [13]: > 100 µM | Activity [14]: 29% | Activity [15]: 11% | half-life [16]: > 336 h | Activity [17]: 3% | Activity [18]: 3% | Activity [19]: 3% | half-life [20]: > 336 h | solubility at 2 h [21]: > 200 µM | IC50 [22]: 25 µM | Activity [23]: 8% | Activity [24]: 10% | half-life [25]: 6 h | Activity [26]: 8% | Activity [27]: 3% | Activity [28]: 27% | Activity [29]: 12% | IC50 [30]: 0.0195 µM | Activity [31]: 61% | Activity [32]: 168.5 g | Activity [33]: 36% | IC50 [34]: 17 µM | remaining at 3 h [35]: 63% | Activity [36]: 61% | IC50 [37]: 0.032 µM | Activity [38]: 17%
